Like-named read-outs stand apart in the source and are kept apart here.

Test [1] has as its system MCF-7 human cancer cell line. As to the kind of experiment: In vitro antiproliferative activity, LDH release assay, MCF-7. Type of test: cell-based. Particulars: for IC50: Homo sapiens. The essentials:
(§1)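 Cells were grown in RPMI-1640 with 10% heat-inactivated FBS and penicillin/streptomycin at 37 °C, 5% CO2. Seeded at 2 × 10^5 cells per well, grown 18 h, then treated with a concentration series for 48 h. LDH in supernatant and in 6% Triton X-100 lysate was read kinetically for 1 min at 340 nm, using pH 7.5 phosphate buffer with 4.6 mM pyruvate and β-NADH. Release was taken as % of total; IC50 by probit, thrice in triplicate.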

Test [2] relates to normal human skin fibroblast (BJ-1) cell line. Put plainly: In vitro antiproliferative activity, LDH release assay, BJ-1 normal cells. The format is cell-based. Particulars: 48 h, read-out: BJ-1 IC50. The procedure, abridged: as §1
Background: LDH in the medium is a marker of cell lysis.

Test [3] relates to MCF-7 cells. Put plainly: Cell cycle analysis by flow cytometry. Conditions: MCF-7, 48 h. Type of test: cell-based, human. For orientation: Flow cytometry measures light scatter and fluorescence of single cells or particles in a stream.
The test system of a further test is VEGFR2. Type of test: biochemical, human. Conditions: biomarker for angiogenesis.
For a further test, the system named is MMP9. Put plainly: In vitro MMP9 inhibition assay. The format is biochemical, human. Particulars: biomarker for invasion. The procedure, abridged: (§2)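 Enzyme activity kits were run per manufacturer's instructions. Experiments were done in triplicate (n = 3) and reported as mean ± SD. IC50s were derived by probit analysis.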
Test [4] deals with MCF-7 cells. Put plainly: Wound healing. Type of test: cell-based, human. Conditions: control cells 97.03%.
Test [5] deals with MCF-7 cells. As to the kind of experiment: Apoptosis assay, Annexin-V/FITC and PI flow cytometry. Type of test: cell-based, human. Particulars: MCF-7, 48 h.
For another test, the target named is aminopeptidase N (APN) (Homo sapiens, UniProt P15144). As to the kind of experiment: In vitro APN inhibition assay. The format is biochemical. The procedure, abridged:
as §2

Setting [6] is: MCF7, 48 h, read-out: MCF-7 IC50.
The mark [7] stands for this setting: MCF7, read-out: MCF-7 Experimental activity (pIC50) (converted).

aminopeptidase N (APN), sequence (P15144 whole entry): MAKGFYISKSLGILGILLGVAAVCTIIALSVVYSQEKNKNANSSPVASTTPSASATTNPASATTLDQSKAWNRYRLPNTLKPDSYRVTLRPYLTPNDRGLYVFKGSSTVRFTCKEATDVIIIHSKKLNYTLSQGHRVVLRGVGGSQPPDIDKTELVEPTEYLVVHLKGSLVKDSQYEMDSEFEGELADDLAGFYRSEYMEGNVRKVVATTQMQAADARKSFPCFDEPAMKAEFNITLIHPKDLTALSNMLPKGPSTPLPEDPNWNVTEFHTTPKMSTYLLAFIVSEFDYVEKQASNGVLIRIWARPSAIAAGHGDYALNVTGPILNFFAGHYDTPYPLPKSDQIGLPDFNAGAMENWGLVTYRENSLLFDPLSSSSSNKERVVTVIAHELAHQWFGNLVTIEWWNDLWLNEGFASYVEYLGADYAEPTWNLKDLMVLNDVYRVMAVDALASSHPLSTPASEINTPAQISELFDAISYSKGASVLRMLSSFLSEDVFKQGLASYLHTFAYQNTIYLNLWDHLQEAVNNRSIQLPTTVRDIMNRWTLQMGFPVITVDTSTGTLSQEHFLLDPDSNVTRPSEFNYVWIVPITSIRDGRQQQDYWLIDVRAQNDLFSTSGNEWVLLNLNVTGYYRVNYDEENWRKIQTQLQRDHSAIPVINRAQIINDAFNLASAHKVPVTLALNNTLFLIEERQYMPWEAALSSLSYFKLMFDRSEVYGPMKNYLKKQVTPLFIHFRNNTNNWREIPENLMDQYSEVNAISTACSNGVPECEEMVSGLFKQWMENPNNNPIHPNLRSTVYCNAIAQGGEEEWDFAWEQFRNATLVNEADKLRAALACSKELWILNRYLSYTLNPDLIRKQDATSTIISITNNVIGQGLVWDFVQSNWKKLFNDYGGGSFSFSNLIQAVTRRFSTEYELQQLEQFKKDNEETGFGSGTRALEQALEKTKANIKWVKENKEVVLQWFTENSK

Consider `CC1=NN(c2ccccc2Cl)C(c2ccccc2)C1` (stereo not shown) [Compound 3, 1-(2-Chlorophenyl)-4,5-dihydro-3-methyl-5-phenyl-1H-pyrazole], for which the IC50 in test [1] (setting [6]) is 8.8 ± 0.5 µM; in test [1] (setting [7]), 8.8 µM.
As to `CC1=NN(c2c(Cl)cc(Cl)cc2Cl)C(c2ccccc2)C1` (stereo not shown) [Compound 4, 1-(2,4,6-Trichlorophenyl)-4,5-dihydro-3-methyl-5-phenyl-1H-pyrazole], the values for the IC50 in test [1] (setting [6]) and in test [1] (setting [7]) were 8.1 ± 0.5 µM and 8.1 µM, respectively.
As to `CNC(=S)N1N=C(C)CC1c1ccccc1` (stereo not shown) [Compound 6, 4,5-Dihydro-N,3-dimethyl-5-phenylpyrazole-1-carbothioamide], the IC50 in test [2] is 18.2 ± 1.5 µM; in test [1] (setting [6]), 6.4 ± 0.3 µM; in test [1] (setting [7]), 6.4 µM.
In the same order, the values of `CCNC(=S)N1N=C(C)CC1c1ccccc1` (stereo not shown) [Compound 7, N-Ethyl-4,5-dihydro-3-methyl-5-phenylpyrazole-1-carbothioamide] are 18.7 ± 1.5 µM, 5.8 ± 0.2 µM and 5.8 µM.
As for `CC1=NN(C(=S)Nc2ccccc2)C(c2ccccc2)C1` (stereo not shown) [Compound 8, 4,5-Dihydro-3-methyl-N,5-diphenylpyrazole-1-carbothioamide], the “cell population in S phase” value in the test with MCF-7 cells [3] (control 24.79%) is listed as 23.02%. In the test with MCF-7 cells [3] (control 65.02%), the “cell population in G0/G1 phase” value came to 72.11%. Moreover, the IC50 in test [2] was 29.1 ± 2.3 µM; in test [1] (setting [6]), 6.2 ± 0.2 µM; in test [1] (setting [7]) it was 6.2 µM; against aminopeptidase N (APN), 15.8 µM. The “VEGFR2 inhibition pIC50” value in the test with VEGFR2 is listed as 6.7. For the same molecule, the “MMP9 inhibition pIC50” value in the test on MMP9 is listed as 6.4. In addition, the “percentage closure of the wound gap” value with MCF-7 cells [4] was 57.77%. The late apoptosis in the test with MCF-7 cells [5] (control 0.15%) came to 17.11%. Besides, in the test with MCF-7 cells [5] (control 0.37%), the early apoptosis amounted to 11.52%. The “total MCF-7 cell death” value with MCF-7 cells [5] (control 1.95%) worked out at 32.91%. The “selectivity index (SI)” value in test [1] (BJ-1 versus MCF-7) was 4.7.
Turning to `CC1=NN(C(=S)NCc2ccccc2)C(c2ccccc2)C1` (stereo not shown) [Compound 9, N-Benzyl-4,5-dihydro-3-methyl-5-phenylpyrazole-1-carbothioamide], the IC50 in test [1] (setting [6]) is 7 ± 0.3 µM; in test [1] (setting [7]), 7 µM.
For the molecule `CC1=NN(c2nc(-c3ccccc3)cs2)C(c2ccccc2)C1` (stereo not shown) [Compound 10, 4,5-Dihydro-3-methyl-5-phenyl-1-(4-phenylthiazol-2-yl)-1H-pyrazole], the figures for the IC50 in test [1] (setting [6]) and in test [1] (setting [7]) were 7.6 ± 0.3 µM and 7.6 µM, respectively.
On the same counts, the results for `CC1=NN(c2nc(-c3ccc(F)cc3)cs2)C(c2ccccc2)C1` (stereo not shown) [Compound 11, 1-(4-(4-Fluorophenyl)thiazol-2-yl)-4,5-dihydro-3-methyl-5-phenyl-1H-pyrazole] are 6.9 ± 0.2 µM and 6.9 µM.
On the same counts, the results for `COc1ccc(-c2csc(N3N=C(C)CC3c3ccccc3)n2)cc1` (stereo not shown) [Compound 12, 4,5-Dihydro-1-(4-(4-methoxyphenyl)thiazol-2-yl)-3-methyl-5-phenyl-1H-pyrazole] are 7.1 ± 0.2 µM and 7.1 µM.
In the same order, the values of `CC1=NN(c2nc(-c3ccc(Cl)cc3Cl)cs2)C(c2ccccc2)C1` (stereo not shown) [Compound 13, 1-(4-(2,4-Dichlorophenyl)thiazol-2-yl)-4,5-dihydro-3-methyl-5-phenyl-1H-pyrazole] are 6.7 ± 0.2 µM and 6.7 µM.
As for `CC1=NN(C2=NC(=O)C(C)S2)C(c2ccccc2)C1` (stereo not shown) [Compound 15, 2-(4,5-Dihydro-3-methyl-5-phenylpyrazol-1-yl)-5-methylthiazol-4(5H)-one], the IC50 was 8.6 ± 0.3 µM in test [1] (setting [6]) and 8.6 µM in test [1] (setting [7]).
Turning to `CC1=NN(C2=NC(=O)C(=Cc3ccc(F)cc3)S2)C(c2ccccc2)C1` (stereo not shown) [Compound 16, 5-(4-Fluorobenzylidene)-2-(4,5-dihydro-3-methyl-5-phenylpyrazol-1-yl)thiazol-4(5H)-one], the IC50 was 6.6 ± 0.2 µM in test [1] (setting [6]) and 6.6 µM in test [1] (setting [7]).
Turning to `COc1ccc(C=C2SC(N3N=C(C)CC3c3ccccc3)=NC2=O)cc1` (stereo not shown) [Compound 17, 5-(4-Methoxybenzylidene)-2-(4,5-dihydro-3-methyl-5-phenylpyrazol-1-yl)thiazol-4(5H)-one], the IC50 was 7 ± 0.3 µM in test [1] (setting [6]) and 7 µM in test [1] (setting [7]).
On the same counts, the results for `CC1=NN(C2=NC(=O)C(=Cc3ccc(Cl)cc3Cl)S2)C(c2ccccc2)C1` (stereo not shown) [Compound 18, 5-(2,4-Dichlorobenzylidene)-2-(4,5-dihydro-3-methyl-5-phenylpyrazol-1-yl)thiazol-4(5H)-one] are 6.9 ± 0.2 µM and 6.9 µM.
In the same order, the values of `COc1ccc(C=C2SC(N3N=C(C)CC3c3ccccc3)=NC2=O)cc1OC` (stereo not shown) [Compound 19, 5-(3,4-Dimethoxybenzylidene)-2-(4,5-dihydro-3-methyl-5-phenylpyrazol-1-yl)thiazol-4(5H)-one] are 7.5 ± 0.2 µM and 7.5 µM.
For the molecule `COc1cccc2c1C(=O)c1c(O)c3c(c(O)c1C2=O)C[C@@](O)(C(=O)CO)C[C@@H]3O[C@H]1C[C@H](N)[C@H](O)[C@H](C)O1` [Doxorubicin, reference compound], the IC50 in test [2] amounted to 12.9 ± 1.3 µM; in test [1] (setting [6]), 4.9 ± 0.3 µM.
On to `O=c1c(O)c(-c2ccc(O)c(O)c2)oc2cc(O)cc(O)c12` [quercetin, reference compound], for which, in the test on MMP9, the “MMP9 inhibition pIC50” value is 6.7.

(Values after PMC11248911 (RSC Advances, 2024).)
